Values after ≈ are worked out from the molar mass of the structure shown.
Key:
[1] = system: Vero; assay: Cytotoxicity against african green monkey Vero cells after 48 hrs by MTT assay; assay type: cell-based; conditions: Chlorocebus sabaeus
[2] = system: Mycobacterium tuberculosis; assay: Antitubercular activity against Mycobacterium tuberculosis H37Rv ATCC 27294 by BACTEC 960 assay; assay type: functional
[3] = Selectivity index, ratio of IC50 for african green monkey Vero cells to MIC for Mycobacterium tuberculosis H37Rv ATCC 27294; assay type: toxicity, cell-based; conditions: read-out: Selectivity Index
Outline: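 Vero cells were seeded at ~4×10^5 cells/mL and grown 48 h at 37 °C in 5% CO2. […] MTT 0.5 mg/mL was added for 2 h and formazan dissolved in DMSO, with absorbance read at 570 nm to give IC50. SI = IC50 / H37Rv MIC (IC99).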

[4] = Octanol-water partition co-efficient, log P of the compound by shake-flask method; assay type: physicochemical

SMILES	MIC [2]	further results
O=C(NNC1CCC(c2ccccc2)CC1)c1ccncc1 (configuration not stated)	0.44 µM (≈ 0.13 µg/mL)	IC50 [1]: > 200 µM; selectivity ratio [3]: > 454; logP [4]: 2.83
O=C(NNC(=O)C(O)C(O)C(O)CO)c1ccncc1 (configuration not stated)	0.501 µM (≈ 0.143 µg/mL)	
C/C(=N\NC(=O)c1ccncc1)c1cccc(CN2CCN(c3ccccn3)CC2)c1O	0.88 µM (≈ 0.379 µg/mL)	
CC(C)CCOc1ccc(/C=N/NC(=O)c2ccncc2)cc1	0.161 µM (≈ 0.0501 µg/mL)	
Cc1ccc(C)n1NC(=O)c1ccncc1	46.5 µM (≈ 10 µg/mL)	
N/C(COc1ccc([N+](=O)[O-])cc1)=N/NC(=O)c1ccncc1	19.8 µM (≈ 6.25 µg/mL)	
CC(=O)NNC(=O)c1ccncc1	44.6 µM (≈ 8 µg/mL)	
CCCCCC/C=N/NC(=O)c1ccncc1	0.129 µM (≈ 0.0301 µg/mL)	
CC(=O)NCc1cc(C(=O)NN)ccn1	243 µM (≈ 50.6 µg/mL)	
COC(=O)c1ccc(/C=N/NC(=O)c2ccncc2)cc1	1.06 µM (≈ 0.3 µg/mL)	logP [4]: 1.32
C/C(=N\NC(=O)c1ccncc1)c1cccc(CN(c2ccccc2)c2ccccc2)c1O	0.56 µM (≈ 0.244 µg/mL)	
CCn1cc(C(=O)O)c(=O)c2cc(F)c(N3CCN(Cc4cccc(/C(C)=N/NC(=O)c5ccncc5)c4O)C(C)C3)c(F)c21 (configuration not stated)	0.9 µM (≈ 0.557 µg/mL)	
CCCCCCCCC(=O)NNC(=O)c1ccncc1	0.09 µM (≈ 0.025 µg/mL)	
CCCCCCCCCCCCNNC(=O)c1ccncc1	0.164 µM (≈ 0.0501 µg/mL)	
O=C(N/N=C/c1cccc(CO)c1)c1ccncc1	0.47 µM (≈ 0.12 µg/mL)	IC50 [1]: > 200 µM; selectivity ratio [3]: > 425; logP [4]: 0.902
CC(=O)C/C(C)=N/NC(=O)c1ccncc1	3.65 µM (≈ 0.8 µg/mL)	
Cc1cccc(OC/C(N)=N/NC(=O)c2ccncc2)c1	11 µM (≈ 3.12 µg/mL)	
CC(C)NNC(=O)c1ccncc1 [IPRONIAZID]	2.23 µM (≈ 0.4 µg/mL)	
O=C(NN=C1CCC(c2ccccc2)CC1)c1ccncc1 (configuration not stated)	0.27 µM (≈ 0.0792 µg/mL)	IC50 [1]: > 200 µM; selectivity ratio [3]: > 733; logP [4]: 1.97
NNC(=O)c1ccnc(Cl)c1	392 µM (≈ 67.3 µg/mL)	
O=C(N/N=C/C(O)C(O)C(O)CO)c1ccncc1 (configuration not stated)	0.186 µM (≈ 0.0501 µg/mL)	
NNC(=O)c1ccncc1N	9.86 µM (≈ 1.5 µg/mL)	
NNC(=O)c1ccnc(I)c1	254 µM (≈ 66.8 µg/mL)	
O=C(NNCc1ccco1)c1ccncc1	69.1 µM (≈ 15 µg/mL)	

SMILES	MIC [2]	further results
O=C(N/N=C/c1ccc(CO)cc1)c1ccncc1	0.27 µM (≈ 0.0689 µg/mL)	IC50 [1]: > 200 µM; selectivity ratio [3]: > 729; logP [4]: 0.731
NNC(=O)c1ccnc([N+](=O)[O-])c1	371 µM (≈ 67.6 µg/mL)	
NNC(=O)c1ccnc(F)c1	2.58 µM (≈ 0.4 µg/mL)	
CC1CCC(=NNC(=O)c2ccncc2)CC1 (configuration not stated)	0.303 µM (≈ 0.0701 µg/mL)	
CCN(CC)c1cc(C(=O)NN)ccn1	717 µM (≈ 149 µg/mL)	
N/C(COc1ccc(Cl)cc1)=N\NC(=O)c1ccncc1	10.2 µM (≈ 3.12 µg/mL)	
C/C(=N\NC(=O)c1ccncc1)c1cccc(CN2CCCC2)c1O	2.2 µM (≈ 0.745 µg/mL)	
C/C(=N\NC(=O)c1ccncc1)c1cccc(CN2CCOCC2)c1O	3.57 µM (≈ 1.27 µg/mL)	
C/C(=N\NC(=O)c1ccncc1)c1cccc(CN2CCCCC2)c1O	4.61 µM (≈ 1.62 µg/mL)	
CC(C)COc1ccc(/C=N/NC(=O)c2ccncc2)cc1	0.673 µM (≈ 0.2 µg/mL)	
NNC(=O)c1ccnc(Br)c1	69.4 µM (≈ 15 µg/mL)	
CC(C)=NNC(=O)c1ccncc1	0.113 µM (≈ 0.02 µg/mL)	
CC1CCC(NNC(=O)c2ccncc2)CC1 (configuration not stated)	21.4 µM (≈ 5 µg/mL)	
CCOc1cc(C(=O)NN)ccn1	450 µM (≈ 81.5 µg/mL)	
C/C(=N/NC(=O)c1ccncc1)c1cccc(CN2CCN(Cc3ccccn3)CC2)c1O	0.87 µM (≈ 0.387 µg/mL)	
NNC(=O)c1ccncc1 [ISONIAZID]	0.146 µM (≈ 0.02 µg/mL)	IC50 [1]: > 200 µM; selectivity ratio [3]: > 686; logP [4]: -0.851
O=C(NN=C1CCCC1)c1ccncc1	0.2 µM (≈ 0.0406 µg/mL)	IC50 [1]: > 190 µM; selectivity ratio [3]: > 965; logP [4]: 0.22
CCc1cc(C(=O)NN)ccn1	21.1 µM (≈ 3.49 µg/mL)	
NNC(=O)c1ccnc(NN)c1	0.42 µM (≈ 0.0702 µg/mL)	IC50 [1]: > 200 µM; selectivity ratio [3]: > 478; logP [4]: -0.541
Cc1cnccc1C(=O)NN	1320 µM (≈ 200 µg/mL)	
O=Cc1ccc(/C=N/NC(=O)c2ccncc2)cc1	0.24 µM (≈ 0.0608 µg/mL)	IC50 [1]: > 200 µM; selectivity ratio [3]: > 844; logP [4]: 1.32
CCCCCC(C)C(=O)NNC(=O)c1ccncc1 (configuration not stated)	3.04 µM (≈ 0.801 µg/mL)	logP [4]: 2.09
C/C=N/NC(=O)c1ccncc1	0.245 µM (≈ 0.04 µg/mL)	
C/C(=N\NC(=O)c1ccncc1)c1cccc(CN(Cc2ccccc2)Cc2ccccc2)c1O	1.3 µM (≈ 0.604 µg/mL)	

SMILES	MIC [2]	further results
CC(O)(NNC(=O)c1ccncc1)C(=O)O (configuration not stated)	0.266 µM (≈ 0.0599 µg/mL)	
C/C(=N/NC(=O)c1ccncc1)c1cccc(CN2CCN(Cc3ccc(F)cn3)CC2)c1O	2.04 µM (≈ 0.944 µg/mL)	
CCCCC/C(C)=N/NC(=O)c1ccncc1	0.129 µM (≈ 0.0301 µg/mL)	
C/C(=N/NC(=O)c1ccncc1)c1cccc(CN2CCNCC2)c1O	8.61 µM (≈ 3.04 µg/mL)	
CCC(CC)=NNC(=O)c1ccncc1	0.097 µM (≈ 0.0199 µg/mL)	
O=C(N/N=C(\CO)C(O)C(O)C(O)CO)c1ccncc1 (configuration not stated)	0.2 µM (≈ 0.0599 µg/mL)	
C/C(=N\NC(=O)c1ccncc1)c1cccc(CN2CCN(c3cc4c(cc3F)c(=O)c(C(=O)O)cn4C3CC3)CC2)c1O	1.26 µM (≈ 0.754 µg/mL)	
NNC(=O)c1ccnc(Cc2ccccc2)c1	38.5 µM (≈ 8.75 µg/mL)	
C/C(=N\NC(=O)c1ccncc1)c1cccc(CN2CCN(C)CC2)c1O	3.36 µM (≈ 1.23 µg/mL)	
O=Cc1cccc(/C=N/NC(=O)c2ccncc2)c1	0.28 µM (≈ 0.0709 µg/mL)	IC50 [1]: > 200 µM; selectivity ratio [3]: > 724; logP [4]: 1.33
CCCCCCCCCC(=O)NNC(=O)c1ccncc1	0.38 µM (≈ 0.111 µg/mL)	IC50 [1]: > 75 µM; selectivity ratio [3]: > 530; logP [4]: 3.46
Cc1ccc(OC/C(N)=N/NC(=O)c2ccncc2)cc1	22 µM (≈ 6.25 µg/mL)	
CCCCN(CCCC)Cc1cccc(/C(C)=N/NC(=O)c2ccncc2)c1O	4.43 µM (≈ 1.76 µg/mL)	
CC1CCCC(NNC(=O)c2ccncc2)C1 (configuration not stated)	17.1 µM (≈ 4 µg/mL)	
CCN(CC)Cc1cccc(/C(C)=N\NC(=O)c2ccncc2)c1O	3.93 µM (≈ 1.34 µg/mL)	
CC(=O)Nc1ccc(/C=N\NC(=O)c2ccncc2)cc1	0.283 µM (≈ 0.0799 µg/mL)	
CCCc1cc(C(=O)NN)ccn1	55.2 µM (≈ 9.89 µg/mL)	
CCC(C)NNC(=O)c1ccncc1 (configuration not stated)	2.07 µM (≈ 0.4 µg/mL)	
CC(C)(C#N)NNC(=O)c1ccncc1	0.294 µM (≈ 0.06 µg/mL)	
CCN(CC)CN(C)c1ccc(/C=N/NC(=O)c2ccncc2)cc1	0.236 µM (≈ 0.0801 µg/mL)	
CC(C)CNNC(=O)c1ccncc1	0.517 µM (≈ 0.0999 µg/mL)	
CC(=O)Nc1cc(C(=O)NN)ccn1	2150 µM (≈ 418 µg/mL)	
O=C(NNC(O)C(Cl)(Cl)Cl)c1ccncc1 (configuration not stated)	0.141 µM (≈ 0.0401 µg/mL)	
O=C(NNC(=O)c1ccncc1)c1ccncc1	33 µM (≈ 8 µg/mL)	

SMILES	MIC [2]	further results
CNC1C(OC2C(OC3C(O)C(O)C(NC(=N)N)C(O)C3NC(=N)N)OC(C)C2(O)/C=N\NC(=O)c2ccncc2)OC(CO)C(O)C1O (configuration not stated)	0.214 µM (≈ 0.15 µg/mL)	
O=C(NNC1CCCCC1)c1ccncc1	22.8 µM (≈ 5 µg/mL)	
CCC(CC)NNC(=O)c1ccncc1	14.5 µM (≈ 3 µg/mL)	
N/C(COc1cccc(Cl)c1)=N\NC(=O)c1ccncc1	10.2 µM (≈ 3.12 µg/mL)	
O=CNNC(=O)c1ccncc1	18.2 µM (≈ 3 µg/mL)	
CCN(CC)c1ccc(/C=N/NC(=O)c2ccncc2)cc1	2.02 µM (≈ 0.6 µg/mL)	
C/C(=N\NC(=O)c1ccncc1)c1cccc(CN(C)C)c1O	2.29 µM (≈ 0.715 µg/mL)	
O=C(NNS(=O)(=O)c1ccc([N+](=O)[O-])cc1)c1ccncc1	186 µM (≈ 60 µg/mL)	
CCCCCCCCCC/C=N/NC(=O)c1ccncc1	1.04 µM (≈ 0.3 µg/mL)	
O=C(NN=C1CCCCC1)c1ccncc1	0.028 µM (≈ 0.00608 µg/mL)	
C=Cc1cc(C(=O)NN)ccn1	35 µM (≈ 5.71 µg/mL)	
Nc1ccc(S(=O)(=O)NNC(=O)c2ccncc2)cc1	2050 µM (≈ 600 µg/mL)	
O=C(N/N=C/c1ccc(Oc2ccccc2)cc1)c1ccncc1	0.95 µM (≈ 0.301 µg/mL)	logP [4]: 3.7
O=C(NNC(=O)C(O)C(OC1OC(CO)C(O)C(O)C1O)C(O)CO)c1ccncc1 (configuration not stated)	0.346 µM (≈ 0.155 µg/mL)	
NNC(=O)c1ccnc(-c2ccccc2)c1	50 µM (≈ 10.7 µg/mL)	
CC(C)/C=N\NC(=O)c1ccncc1	0.523 µM (≈ 0.1 µg/mL)	
Cc1ccccc1OC/C(N)=N/NC(=O)c1ccncc1	44 µM (≈ 12.5 µg/mL)	
C/C=C/CCCCCCC/C=N/NC(=O)c1ccncc1	0.522 µM (≈ 0.15 µg/mL)	
COc1cc(C(=O)NN)ccn1	153 µM (≈ 25.6 µg/mL)	
Cc1cc(C(=O)NN)ccn1	5.2 µM (≈ 0.786 µg/mL)	
NNC(=O)c1ccnc(N)c1	14.5 µM (≈ 2.21 µg/mL)	
O=C(NNS(=O)(=O)c1ccccc1)c1ccncc1	10.8 µM (≈ 3 µg/mL)	

— ChEMBL document CHEMBL3259548, “Design, synthesis and biological evaluation of novel isoniazid derivatives with potent antitubercular activity” (Eur J Med Chem, 2014)
